Measured values from ChEMBL document CHEMBL1687736, “Identification and biochemical characterization of small-molecule inhibitors of Clostridium botulinum neurotoxin serotype A” (Antimicrob Agents Chemother, 2009).
Calls of active or inactive are those of the source. No cut-off for these calls is given here.

Columns and labels:
[1] = molecular target: Botulinum neurotoxin type A (Clostridium botulinum) (UniProt P0DPI0); assay: Inhibition of Clostridium botulinum BoNT/A light chain-mediated SNAP-25 cleavage in mouse Neuro2a cells at 15 uM after 30 mins by Western blotting; assay type: cell-based
[2] = Inhibition of zinc carboxypeptidase A at up to 20 uM
Procedure, shortened: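 Carboxypeptidase A kit plate assay: CPA with compounds from DMSO at various concentrations, 5 min at 25°C, then stop solution and absorbance read at 350 nm. Percent inhibition was taken versus CPA with DMSO; potato tuber CPA inhibitor served as control. Two independent determinations, each in triplicate.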

[3] = molecular target: T1, Botulinum neurotoxin type A (Clostridium botulinum, UniProt P0DPI0); assay: Inhibition of protease activity of recombinant full-length Clostridium botulinum BoNT/A light chain after 5 mins by HPLC-based assay
Procedure, shortened: (§1)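 Recombinant BoNT/A light chain, full-length at 140 nM or truncated (residues 1-425) at 620 nM final, with 0.8 mM 17-mer SNAP-25 (187-203) peptide in 50 mM HEPES pH 7.3. Inhibitor was added from DMSO at nine concentrations, then 5 min at 37°C. Stopped with 0.7% TFA, cleavage quantified by reverse-phase HPLC, and IC50 derived by log-probit analysis.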

[4] = molecular target: T1, Botulinum neurotoxin type A; assay: Inhibition of protease activity of recombinant Clostridium botulinum BoNT/A (1 to 425) light chain after 5 mins by HPLC-based assay; procedure, shortened: as §1
[5] = molecular target: Botulinum neurotoxin type A (Clostridium botulinum) (UniProt P0DPI0); assay: Inhibition of Clostridium botulinum BoNT/A-mediated neuromuscular block in CD1 mouse phrenic nerve hemidiaphragm assessed as time required to 50% loss of twitch tension at 10 uM after 15 to 20 mins
[6] = molecular target: Botulinum neurotoxin type A (Clostridium botulinum) (UniProt P0DPI0); assay: Inhibition of protease activity of recombinant full-length Clostridium botulinum BoNT/A light chain at 200 uM after 5 mins by HPLC-based assay
Procedure, shortened: (§2)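 Full-length recombinant BoNT/A LC (110-140 nM) with 0.8 mM SNAP-25 17-mer peptide in 50 mM HEPES pH 7.3. Compound was added from DMSO stock without preincubation, then LC, 5 min at 37°C. TFA stop, reverse-phase HPLC. Percent inhibition came from substrate cleaved with versus without compound; the 20 µM data are means ± SD of two independent assays.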

[7] = molecular target: T2, Botulinum neurotoxin type B (Clostridium botulinum) (UniProt P10844); assay: Inhibition of protease activity of recombinant full-length Clostridium botulinum BoNT/B light chain at 20 uM after 5 mins by HPLC-based assay
T2 sequence (whole entry): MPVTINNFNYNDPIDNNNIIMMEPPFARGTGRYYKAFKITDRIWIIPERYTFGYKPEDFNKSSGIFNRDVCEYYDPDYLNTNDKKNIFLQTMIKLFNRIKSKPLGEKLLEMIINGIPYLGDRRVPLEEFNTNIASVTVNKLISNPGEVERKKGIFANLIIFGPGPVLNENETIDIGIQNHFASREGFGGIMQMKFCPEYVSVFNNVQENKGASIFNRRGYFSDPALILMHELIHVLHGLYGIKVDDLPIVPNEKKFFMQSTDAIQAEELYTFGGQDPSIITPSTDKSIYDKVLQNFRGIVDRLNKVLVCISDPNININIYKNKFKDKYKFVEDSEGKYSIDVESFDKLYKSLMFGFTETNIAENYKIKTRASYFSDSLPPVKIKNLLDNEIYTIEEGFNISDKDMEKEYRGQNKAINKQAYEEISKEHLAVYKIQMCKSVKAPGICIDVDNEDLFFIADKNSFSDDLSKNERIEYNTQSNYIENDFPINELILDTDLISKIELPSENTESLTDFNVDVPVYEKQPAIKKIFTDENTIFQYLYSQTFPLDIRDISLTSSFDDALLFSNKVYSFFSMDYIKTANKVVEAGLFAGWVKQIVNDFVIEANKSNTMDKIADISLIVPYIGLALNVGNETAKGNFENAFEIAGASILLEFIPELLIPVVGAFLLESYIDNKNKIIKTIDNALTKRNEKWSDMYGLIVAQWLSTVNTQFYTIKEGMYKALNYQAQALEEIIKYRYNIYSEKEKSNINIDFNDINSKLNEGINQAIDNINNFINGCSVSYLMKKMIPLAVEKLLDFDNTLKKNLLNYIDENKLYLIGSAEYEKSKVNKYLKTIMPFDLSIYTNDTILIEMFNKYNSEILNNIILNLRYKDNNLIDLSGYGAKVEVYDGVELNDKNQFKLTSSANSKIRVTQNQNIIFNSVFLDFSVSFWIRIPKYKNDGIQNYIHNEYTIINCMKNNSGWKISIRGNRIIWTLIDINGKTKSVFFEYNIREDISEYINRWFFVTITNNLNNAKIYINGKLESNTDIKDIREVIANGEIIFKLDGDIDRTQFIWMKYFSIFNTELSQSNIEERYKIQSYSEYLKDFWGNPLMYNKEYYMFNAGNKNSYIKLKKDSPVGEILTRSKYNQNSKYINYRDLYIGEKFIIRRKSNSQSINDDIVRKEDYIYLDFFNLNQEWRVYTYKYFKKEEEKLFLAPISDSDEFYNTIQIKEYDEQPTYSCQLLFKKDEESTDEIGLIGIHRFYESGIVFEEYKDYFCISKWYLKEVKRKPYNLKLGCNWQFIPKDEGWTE
Procedure, shortened: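 Recombinant BoNT/B LC (30-40 nM) with 0.4 mM 35-mer human VAMP-2 (60-94) peptide, 1 mM DTT, 50 mM HEPES pH 7.3. Compound was added at 20 µM final without preincubation, then 5 min at 37°C. TFA stop, reverse-phase HPLC quantification of cleavage. Means ± SD of two independent assays.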

[8] = molecular target: Botulinum neurotoxin type A (Clostridium botulinum) (UniProt P0DPI0); assay: Inhibition of Clostridium botulinum BoNT/A light chain-mediated SNAP-25 cleavage in mouse Neuro2a cells at 10 uM after 30 mins by Western blotting; assay type: cell-based
[9] = molecular target: Botulinum neurotoxin type A (Clostridium botulinum) (UniProt P0DPI0); assay: Inhibition of Clostridium botulinum BoNT/A-mediated neuromuscular block in CD1 mouse phrenic nerve hemidiaphragm assessed as time required to 50% loss of twitch tension at 5 uM after 15 to 20 mins
[10] = molecular target: Botulinum neurotoxin type A (Clostridium botulinum) (UniProt P0DPI0); assay: Inhibition of protease activity of recombinant full-length Clostridium botulinum BoNT/A light chain at 20 uM after 5 mins by HPLC-based assay; procedure, shortened: as §2
[11] = molecular target: Botulinum neurotoxin type A (Clostridium botulinum) (UniProt P0DPI0); assay: Inhibition of Clostridium botulinum BoNT/A-mediated neuromuscular block in CD1 mouse phrenic nerve hemidiaphragm assessed as time required to 50% loss of twitch tension at 0.5 uM after 15 to 20 mins
[12] = molecular target: Botulinum neurotoxin type A (Clostridium botulinum) (UniProt P0DPI0); assay: Inhibition of Clostridium botulinum BoNT/A-mediated neuromuscular block in CD1 mouse phrenic nerve hemidiaphragm assessed as time required to 50% loss of twitch tension at 20 uM after 15 to 20 mins
[13] = Cytotoxicity against mouse Neuro2a cells at >= 10 uM; assay type: cell-based; details: n2a
[14] = molecular target: T1, Botulinum neurotoxin type A; assay: Binding affinity to Clostridium botulinum BoNT/A

T1 sequence (P0DPI0 2-448 limits assumed): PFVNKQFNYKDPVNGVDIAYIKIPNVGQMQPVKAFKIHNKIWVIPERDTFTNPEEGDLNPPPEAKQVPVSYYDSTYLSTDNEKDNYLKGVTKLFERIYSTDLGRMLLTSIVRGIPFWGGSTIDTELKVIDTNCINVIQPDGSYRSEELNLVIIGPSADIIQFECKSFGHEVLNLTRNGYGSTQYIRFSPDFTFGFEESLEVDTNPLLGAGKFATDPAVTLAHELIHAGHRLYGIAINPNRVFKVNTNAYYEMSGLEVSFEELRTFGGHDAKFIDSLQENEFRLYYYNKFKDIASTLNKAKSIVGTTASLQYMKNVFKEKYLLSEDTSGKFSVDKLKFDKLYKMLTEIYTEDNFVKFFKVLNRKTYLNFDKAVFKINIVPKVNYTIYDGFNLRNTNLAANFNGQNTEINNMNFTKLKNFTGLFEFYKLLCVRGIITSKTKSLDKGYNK
Chain of Botulinum neurotoxin type A (Clostridium botulinum) (P0DPI0 2-448 limits assumed): as above

Compound	Activity [1]	Activity [2]	IC50 [3]	IC50 [4]	inhibition [6]	inhibition [7]	inhibition [8]	inhibition [10]	other results
Oc1c(C(Nc2cccnc2)c2ccccc2F)ccc2cccnc12 (racemic)	Active	inactive	3.9 µM	2.4 µM	92.8%	16.8%	68%		TIME [5]: 4.68 h
Oc1c(C(Nc2cccnc2)c2ccc(C(F)(F)F)cc2)ccc2cccnc12 (racemic)	Active	inactive	4.7 µM	5 µM	92.7%	30.2%	Active		TIME [9]: 3.6 h
O=C1c2ccccc2C(=O)N1CNc1ccccc1/C(=N/Nc1ccc([N+](=O)[O-])cc1[N+](=O)[O-])c1ccccc1					82%			49%	
O=[N+]([O-])c1cccc(CN(Cc2cccc([N+](=O)[O-])c2O)c2ccccc2)c1O					75%			37%	
Cc1ccc([N+](=O)[O-])cc1NC(=O)NNC(=O)CNC(=O)NCc1ccco1					75%			52%	
Cc1ccc(NC(=O)/C(CC(=O)c2sc(Nc3ccccc3Cl)nc2C)=N/Nc2ccc([N+](=O)[O-])cc2[N+](=O)[O-])c(C)c1					85%			51%	
O=[N+]([O-])c1ccc(NCCNc2ccc([N+](=O)[O-])cc2)cc1					80%			44%	
CCOc1ccc(C(Nc2cccnc2)c2cc(Cl)c3cccnc3c2O)cc1 (racemic)	Active	inactive	2.1 µM	1.6 µM	96.2%	31.2%	Active		TIME [11]: 4.52 h
Oc1c(C(Nc2cccc3cccnc23)c2ccccc2)ccc2cccnc12 (racemic)	Active	inactive	3.2 µM	3.9 µM	91.9%	6.9%	66%		TIME [12]: 1.09 h
O=[N+]([O-])c1ccc(NC(c2ccccc2)c2ccc3cccnc3c2O)cc1 (racemic)					87%			52%	Activity [13]: Toxic
CC(CO)(Nc1ccc([N+](=O)[O-])cc1[N+](=O)[O-])C(=O)O (racemic)					65%			29%	
Ac-CRATKML-NH2									Activity [12]: inactive; TIME [12]: 0.878 h; Ki [14]: 1.9 µM
Oc1c(C(Nc2ccccn2)c2ccccc2)ccc2cccnc12 (racemic)	Active	inactive	1.6 µM	1.5 µM		8.8%	Active		TIME [5]: 4.44 h
